In ChEMBL document CHEMBL4406810, “Modifications on the Amino-3,5-dicyanopyridine Core To Obtain Multifaceted Adenosine Receptor Ligands with Antineuropathic Activity” (J Med Chem, 2019):
The source made the active and inactive calls. The calls are words filed in the database; no cut-off is given here.

Columns and labels:
CHO = test: Effect on cAMP level in wild-type CHO cells at 0.001 to 1 uM by alphascreen assay; type: functional, cell-based; conditions: Cricetulus griseus
Method in brief: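 Compounds at 1 nM to 1 µM final concentrations. cAMP quantified with AlphaScreen kit. Four independent experiments, each in triplicate.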

Adenosine receptor A1 [1] = biological target: T1, Adenosine receptor A1 (Homo sapiens, UniProt P30542); test: Displacement of [3H]DPCPX from human A1AR expressed in CHO cell membranes measured after 90 mins by scintillation counting method
T1 sequence (P30542 whole entry): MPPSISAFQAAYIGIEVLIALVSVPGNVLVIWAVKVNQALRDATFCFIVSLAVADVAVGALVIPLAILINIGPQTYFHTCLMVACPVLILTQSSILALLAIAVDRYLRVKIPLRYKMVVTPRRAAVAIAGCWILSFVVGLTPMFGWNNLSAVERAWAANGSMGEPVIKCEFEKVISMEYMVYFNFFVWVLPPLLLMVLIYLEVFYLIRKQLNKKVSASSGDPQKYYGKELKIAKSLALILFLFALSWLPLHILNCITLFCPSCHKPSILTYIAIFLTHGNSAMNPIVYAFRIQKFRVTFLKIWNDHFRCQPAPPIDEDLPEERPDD
Method in brief: (§1)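 Nonspecific binding with 1 µM DPCPX. GF/B filtration and scintillation counting. Ki by Cheng–Prusoff. Inhibition % at 1 µM. Four experiments in triplicate.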

Adenosine receptor A2a [2] = biological target: T2, Adenosine receptor A2a (Homo sapiens, UniProt P29274); test: Displacement of [3H]ZM241385 from human A2AR expressed in CHO cell membranes at 1 uM measured after 60 mins by scintillation counting method relative to control
T2 sequence (P29274 whole entry): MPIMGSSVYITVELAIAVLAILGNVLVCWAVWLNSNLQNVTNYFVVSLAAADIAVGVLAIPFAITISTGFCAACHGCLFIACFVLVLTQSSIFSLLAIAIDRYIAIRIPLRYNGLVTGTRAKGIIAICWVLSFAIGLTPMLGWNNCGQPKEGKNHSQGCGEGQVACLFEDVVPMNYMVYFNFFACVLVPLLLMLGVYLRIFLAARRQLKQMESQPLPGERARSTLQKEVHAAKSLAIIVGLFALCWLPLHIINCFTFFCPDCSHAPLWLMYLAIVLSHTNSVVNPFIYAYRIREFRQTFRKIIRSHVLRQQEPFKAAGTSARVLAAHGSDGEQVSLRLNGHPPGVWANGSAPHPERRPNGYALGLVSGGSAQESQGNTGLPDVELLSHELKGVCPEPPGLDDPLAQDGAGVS
Method in brief: (§2)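 Nonspecific binding defined with 1 µM ZM241385. Filtered on GF/B, scintillation counted. Ki by Cheng–Prusoff. Percent inhibition at 1 µM. Four experiments in triplicate.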

[3] = biological target: T3, Adenosine receptor A3 (Homo sapiens) (UniProt P0DMS8); test: Displacement of [125I]ABMECA from human A3R expressed in CHO cell membranes at 1 uM measured after 120 mins by scintillation counting method relative to control
T3 sequence (whole entry): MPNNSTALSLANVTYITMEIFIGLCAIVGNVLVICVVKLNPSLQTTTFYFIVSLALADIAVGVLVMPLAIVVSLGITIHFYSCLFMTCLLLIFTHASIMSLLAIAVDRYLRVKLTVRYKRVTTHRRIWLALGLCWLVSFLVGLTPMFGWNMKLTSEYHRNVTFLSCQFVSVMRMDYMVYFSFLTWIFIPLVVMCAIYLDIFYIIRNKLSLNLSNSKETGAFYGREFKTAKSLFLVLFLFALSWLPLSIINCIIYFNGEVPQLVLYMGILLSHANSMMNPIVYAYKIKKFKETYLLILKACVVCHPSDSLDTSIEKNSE
Method in brief: (§3)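 Nonspecific binding with 1 µM AB-MECA. GF/B filtration and counting. Ki via Cheng–Prusoff. Percent inhibition at 1 µM. Four experiments in triplicate.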

Adenosine receptor A2b = biological target: T4, Adenosine receptor A2b (Homo sapiens, UniProt P29275); test: Agonist activity at human A2B expressed in CHO cells assessed as stimulation of cAMP production by alphascreen assay; type: functional, cell-based
T4 sequence (P29275 whole entry): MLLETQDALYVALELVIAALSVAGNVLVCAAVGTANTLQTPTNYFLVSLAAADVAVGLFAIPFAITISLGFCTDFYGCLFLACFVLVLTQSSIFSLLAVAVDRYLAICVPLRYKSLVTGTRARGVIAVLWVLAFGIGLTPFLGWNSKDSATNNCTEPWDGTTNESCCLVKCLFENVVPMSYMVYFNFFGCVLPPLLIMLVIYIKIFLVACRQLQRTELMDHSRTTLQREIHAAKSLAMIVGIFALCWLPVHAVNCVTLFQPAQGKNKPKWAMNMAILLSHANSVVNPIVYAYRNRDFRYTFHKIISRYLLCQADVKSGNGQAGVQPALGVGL
Method in brief: (§4)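 Compounds tested alone at final 1 nM to 1 µM. cAMP measured by AlphaScreen. Efficacy taken at 1 µM relative to NECA 1 µM (=100%). Four independent experiments in triplicate.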

[4] = biological target: T5, Adenosine receptor A2b (Homo sapiens) (UniProt P29275); test: Agonist activity at human A2B expressed in CHO cells assessed as stimulation of cAMP production at 1 uM by alphascreen assay relative to NECA; type: functional, cell-based; method in brief: as §4
T5 sequence (whole entry): T4 sequence (P29275 whole entry)

[5] = biological target: T5, Adenosine receptor A2b (Homo sapiens); test: Antagonist activity at human A2BR expressed in CHO cells assessed as inhibition of NECA-stimulated cAMP production at 1 uM by alphascreen assay relative to control; type: functional, cell-based
Method in brief: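 Compounds added at 1 nM to 1 µM final, with percent inhibition read at 1 µM. AlphaScreen cAMP read-out. IC50 by sigmoid non-linear regression. Four independent experiments in triplicate.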

Adenosine receptor A1 [6] = biological target: T1, Adenosine receptor A1; test: Inverse agonist activity at human A1AR expressed in CHO cells assessed as increase in forskolin-stimulated cAMP production by alphascreen assay; type: functional, cell-based
Method in brief: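 Compounds at 1 nM to 1 µM. cAMP rise measured by AlphaScreen. EC50 from sigmoid fit. Four independent experiments in triplicate.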

[7] = biological target: T6, Adenosine receptor A1 (Homo sapiens) (UniProt P30542); test: Inverse agonist activity at human A1AR expressed in CHO cells assessed as increase in forskolin-stimulated cAMP production by alphascreen assay relative to DPCPX; type: functional, cell-based
T6 sequence (whole entry): T1 sequence (P30542 whole entry)
Method in brief: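 Compounds at 1 nM to 1 µM. cAMP rise measured by AlphaScreen. EC50 from sigmoid fit. […] Four independent experiments in triplicate.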

Adenosine receptor A2a [8] = biological target: T2, Adenosine receptor A2a; test: Displacement of [3H]ZM241385 from human A2AR expressed in CHO cell membranes measured after 60 mins by scintillation counting method; method in brief: as §2
Adenosine receptor A3 = biological target: T7, Adenosine receptor A3 (Homo sapiens, UniProt P0DMS8); test: Displacement of [125I]ABMECA from human A3R expressed in CHO cell membranes measured after 120 mins by scintillation counting method; method in brief: as §3
T7 sequence (P0DMS8 whole entry): T3 sequence (whole entry)

Adenosine receptor A2a [9] = biological target: T2, Adenosine receptor A2a; test: Antagonist activity at human A2AR expressed in CHO cells assessed as inhibition of CGS21680-stimulated cAMP production by alphascreen assay; type: functional, cell-based
[10] = biological target: T6, Adenosine receptor A1 (Homo sapiens); test: Displacement of [3H]DPCPX from human A1AR expressed in CHO cell membranes at 1 uM measured after 90 mins by scintillation counting method relative to control; method in brief: as §1

SMILES	Activity (CHO)	Ki (Adenosine receptor A1 [1])	inhibition (Adenosine receptor A2a [2])	inhibition [3]	EC50 (Adenosine receptor A2b)	Efficacy [4]	inhibition [5]	EC50 (Adenosine receptor A1 [6])	Emax [7]	Ki (Adenosine receptor A2a [8])	Ki (Adenosine receptor A3)	IC50 (Adenosine receptor A2a [9])	inhibition [10]
N#Cc1c(N)nc(SCCO)c(C#N)c1-c1ccoc1	inactive	19 nM	19%	34%	852 nM	32%	38%	58 nM	39%				
N#Cc1c(N)nc(SCc2ccccn2)c(C#N)c1-c1ccco1	inactive	2.71 nM			> 1000 nM	9%		3.41 nM	30%	108 nM	134 nM		
N#Cc1c(NC2CCCC2)nc(SCCO)c(C#N)c1-c1ccco1	inactive	742 nM	8%		> 1000 nM	1%					780 nM		
COC(=O)CSc1nc(N)c(C#N)c(-c2ccco2)c1C#N	inactive	108 nM	17%	25%	> 1000 nM	4%							
COC(=O)c1ccc(CSc2nc(N)c(C#N)c(-c3ccco3)c2C#N)o1	inactive	82 nM	1%	11%	> 1000 nM	7%		185 nM	24%				
N#Cc1c(N)nc(SCCO)c(C#N)c1-c1cccs1	inactive	52 nM	1%		885 nM	69%		107 nM	74%		554 nM		
N#Cc1c(N)nc(SCc2cccnc2)c(C#N)c1-c1ccco1	inactive	1.42 nM			> 1000 nM	1%		2.73 nM	47%	24 nM	948 nM	83 nM	
N#Cc1c(N)nc(SCCO)c(C#N)c1-c1cccnc1	inactive	35 nM	7%	22%	> 1000 nM	18%		94 nM	75%				
N#Cc1cccc(CSc2nc(N)c(C#N)c(-c3ccco3)c2C#N)c1	inactive	1.02 nM			> 1000 nM	7%		4.82 nM	100%	93 nM	668 nM		
N#Cc1c(N)nc(SCC(N)=O)c(C#N)c1-c1ccco1	inactive	175 nM	21%		> 1000 nM	17%					177 nM		
COC(=O)c1cccc(CSc2nc(N)c(C#N)c(-c3ccoc3)c2C#N)c1	inactive	2.11 nM		1%	> 1000 nM	7%		4.35 nM	51%	96 nM			
N#Cc1c(N)nc(SCCO)c(C#N)c1-c1ccsc1	inactive	60 nM	9%	33%	> 1000 nM	8%		142 nM	62%				
N#Cc1c(Nc2ccc(I)cc2)nc(SCCO)c(C#N)c1-c1ccco1	inactive		1%	8%	> 1000 nM	1%							10%
N#CCSc1nc(N)c(C#N)c(-c2ccco2)c1C#N	inactive	93 nM			> 1000 nM	1%				887 nM	582 nM		
N#Cc1c(N)nc(SCC(=O)c2ccccc2)c(C#N)c1-c1ccco1	inactive	23 nM		26%	> 1000 nM	1%		57 nM	29%	224 nM			
COC(=O)c1cccc(CSc2nc(N)c(C#N)c(-c3cccnc3)c2C#N)c1	inactive	1.18 nM		8%	> 1000 nM	15%		6.26 nM	72%	636 nM			
CC(=O)Nc1nc(SCCO)c(C#N)c(-c2ccco2)c1C#N	inactive	243 nM	11%		> 1000 nM	3%					211 nM		
N#Cc1c(N)nc(SCC(=O)OCc2ccccc2)c(C#N)c1-c1ccco1	inactive	86 nM	8%	1%	> 1000 nM	10%		192 nM	53%				
CCCn1c(=O)c2[nH]c(C3CCCC3)nc2n(CCC)c1=O						1%							
N#Cc1c(N)nc(SCc2ccncc2)c(C#N)c1-c1ccco1	inactive	40 nM			> 1000 nM	14%	40%			114 nM	678 nM		
N#Cc1c(N)nc(NCCO)c(C#N)c1-c1ccco1	inactive		18%	17%	> 1000 nM	1%	6%						20%
N#Cc1c(N)nc(NCCO)c(C#N)c1-c1cccnc1	inactive		1%	8%	> 1000 nM	1%							1%
N#Cc1c(N)nc(NCCO)c(C#N)c1-c1cccs1	inactive	324 nM	33%	29%	> 1000 nM	1%	4%						
COC(=O)c1cccc(CSc2nc(N)c(C#N)c(-c3cccs3)c2C#N)c1	inactive	2.72 nM		15%	982 nM	62%		3.85 nM	56%	693 nM			
N#Cc1c(N)nc(SCCO)c(C#N)c1-c1ccco1	inactive	57 nM	27%	29%	> 1000 nM	7%	33%	128 nM	83%				
N#Cc1c(N)nc(OCCO)c(C#N)c1-c1ccco1	inactive	632 nM	25%	3%	> 1000 nM	11%							
